Source: PubChem
MDM2 E3 inh = MDM2-luciferase reporter signal enhancers, primary screen, MDM2 E3 ligase inhibitor project, cell-based, luminescence, 1536-well; cell-based MDM2 ubiquitination luciferase reporter, 2 h; 0 = plate control, 100 = twice control, blank-subtracted; signal enhancement, % at 5 µM; actives 0.11% (n = 210,000);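 active = signal enhancement of 30% or more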;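 also: luminescence tracks abundance of the self-degrading MDM2-luciferase fusion protein; higher signal means inhibition of MDM2 E3 ligase activity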
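Buffer or medium: Cells held in DMEM | Assay system: Stable mammalian line carrying autodegrading MDM2–luciferase fusion reporter | Quantity: 2000 cells/well | Times: 4 h settle plus 2 h compound, 37 °C | Doses: One concentration, 5 µM, with 0.2% DMSO | Technique: Luminescence with SteadyLite reagent, 15 min at room temperature | Benchmarks: Plate controls and plate blanks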
B2AR ag = beta2AR agonists driving receptor internalization, primary screen, cell-based, FAP fluorogen, flow cytometry | Beta-2 adrenergic receptor (Homo sapiens), P07550 | Am2.2-beta2AR cells | response, % (no concentration beside the values) | actives 0.43% (n = 340,000) | AID 504454, 2011;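 active = response above a set limit, near 3 SD of response in nonfluorescent compounds, cut at about 42% in these data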
Target sequence (P07550 whole entry, looked up): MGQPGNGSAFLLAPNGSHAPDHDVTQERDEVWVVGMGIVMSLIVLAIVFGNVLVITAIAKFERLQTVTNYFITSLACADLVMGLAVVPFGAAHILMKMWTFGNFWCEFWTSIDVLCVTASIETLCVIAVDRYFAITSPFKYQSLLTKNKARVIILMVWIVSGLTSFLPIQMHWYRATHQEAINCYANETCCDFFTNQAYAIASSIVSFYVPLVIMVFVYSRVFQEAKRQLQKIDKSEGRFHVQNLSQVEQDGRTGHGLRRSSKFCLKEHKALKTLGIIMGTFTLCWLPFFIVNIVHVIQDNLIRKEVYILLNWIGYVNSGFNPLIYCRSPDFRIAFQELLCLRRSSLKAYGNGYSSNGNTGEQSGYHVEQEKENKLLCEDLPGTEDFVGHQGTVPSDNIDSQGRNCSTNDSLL
Mdm2-MdmX inh = inhibitors of human Mdm2-MdmX association, primary screen, cell-based, luminescence, split luciferase, SaOS-2, uHTS. Protein Mdm4 (Homo sapiens) + E3 ubiquitin-protein ligase Mdm2 (Homo sapiens), …. SaOS-2 split-luciferase Mdm2/MdmX complementation. inhibition, % at 8 µM. actives 3% (n = 330,000);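 active = inhibition of at least 50% at 8 µM in the primary screen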
Dynein transport = inhibitors of GR-EGFP nuclear translocation, primary screen, dynein cargo transport inhibitor project, imaging, high-content, 3617.4 mouse cells; test concentration mostly 20 µM; stimulated with dexamethasone, 1 µM; hits give low values; z-score, hits read low; actives 0.47% (n = 220,000); AID 1381, 2008;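 active = plate z-score of nuclear minus cytoplasmic receptor signal below a set negative limit, without overly bright fluorescence or cell loss, cut at about -3.5 in these data, passing the limit was not always enough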;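 also: z-score of nuclear minus cytoplasmic ring GR-EGFP intensity difference per well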
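Buffer or medium – tet-free medium with charcoal-stripped serum · Signal – automated 10x imaging of fixed Hoechst-stained cells · Also added – dexamethasone agonist, 1.0 µM final, for 30 min · Incubation – induction 48 h, compound 1 h, agonist 30 min · Read-out – GR-EGFP nuclear translocation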
UPR XBP1 act = activators of adaptive XBP1 UPR arm, primary screen, cell-based, CHO-XBP1 luciferase reporter, luminescence, uHTS; IRE1-XBP1 UPR activation; percent of tunicamycin response, DMSO as zero; activation, % at 20 µM; actives 0.33% (n = 330,000);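 active = versus positive control, 20 µM dose yields 30% or more activation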;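 also: 100% = tunicamycin at 10 µg/mL and 0% = DMSO only wells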
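Material: CHO cell line with stable XBP1 luciferase reporter; buffer or medium: F12 medium containing 10% fetal bovine serum; compound: single point, 20 µM final compound, 1% DMSO; incubation: 6 h treatment, 37 °C; measured by: glow luminescence from Steady-Glo reagent; evaluation: activation, % of tunicamycin; control set: tunicamycin high, DMSO low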
CHOP UPR activ = activators of apoptotic CHOP UPR arm, primary screen, cell-based, CHO-CHOP luciferase reporter, luminescence, uHTS. UPR activation; percent of tunicamycin response over DMSO baseline. activation, % at 10 µM. actives 0.34% (n = 330,000);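 active = at 10 µM dose, activation of 40% or more, normalized to positive control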;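 also: 100% = tunicamycin at 10 µg/mL and 0% = DMSO alone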
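Assay system: CHO cells with stable CHOP pathway luciferase reporter; Buffer or medium: F12 plus 10% serum; Times: 16-18 h cell attachment, then 6 h compound exposure, 37 °C; Signal: luciferase luminescence; Read-out basis: percent activation relative to tunicamycin control; Control set: tunicamycin high control, DMSO low control.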
Mdm2 MdmX conf = Mdm2-MdmX complex disruptors, retested hits, confirmation, luminescence, single concentration | Mdm2-MdmX binding, luminescent assay | actives 55% (n = 10,000) | shares compounds with Mdm2-MdmX inh | inhibition, % at 8 µM; in the data active = inhibition above about 40%
FLuc counter = full-length luciferase signal inhibition, confirmation, counter-screen for Mdm2/MdmX interaction inhibitor project, cell-based, single concentration, SaOS-2; shares compounds with Mdm2-MdmX inh; SaOS-2 full-length luciferase counterscreen, luminescence; inhibition, % at 8 µM; actives 77% (n = 6,200); AID 504607, 2011;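 active = mean inhibition at 8 µM reaching about 37%, which flags the compound as non-specific, limit read from the data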;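 also: p53-null SaOS-2 cells with luciferase driven by a doxycycline-inducible promoter; compound on cells about two nights before reading with doxycycline added after day one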
* = called active by the depositor; · = no result shown. Most compounds without a hit are left out; they make up all but 3.7% or so of the library.

SMILES | MDM2 E3 inh | B2AR ag | Mdm2-MdmX inh | Dynein transport | UPR XBP1 act | CHOP UPR activ | Mdm2 MdmX conf | FLuc counter
CCCN(CCC)C(=O)CSc1nc2n[nH]c(C)c2c(=N)n1-c1ccc(OC)cc1 | -7.5 | 5.8 | 50.3* | 0.0621 | 17.9 | 1.2 | 19.4 | ·
COc1ccc(/C=N/NC(=O)c2cccnc2)cc1COc1ccc(NC(C)=O)cc1 | -13.8 | 13.1 | 52.1* | -0.193 | -2.0 | -0.9 | 25.6 | ·
CN(C)CCn1c(=O)n(C2CCCCC2)c(=O)c2c3c(sc21)CCCCC3 | · | -5.1 | 59.4* | · | 10.2 | 12.7 | 44.9* | 65.5*
CCCCNC(=O)NS(=O)(=O)c1ccc(NC(=O)CCC(=O)c2cccs2)cc1 | · | -2.7 | -24.3 | · | 1.3 | -0.1 | · | ·
CCN(CC)CCN(C(=O)Cn1nnc(-c2ccc(OC)c(OC)c2)n1)C(C(=O)NC1CCCC1)c1ccc(F)cc1 (centres undefined) | -5.6 | -7.1 | 74.7* | -0.000208 | -2.7 | 0.2 | 25.4 | ·
Cc1cccc(-n2ncc3c(N(CCO)CCO)ncnc32)c1 | -19.0 | 6.2 | -20.5 | 0.028 | 0.2 | -0.4 | · | ·
COc1ccccc1Nc1c2ccccc2nc2ccccc12 | · | 4.3 | 53.5* | · | -3.5 | -0.2 | 48.2* | 69.4*
CC(C)(C)c1nnc(NC(=O)COc2ccc3c(c2)OCO3)s1 | · | 1.1 | -107.3 | · | 2.7 | 3.4 | · | ·
Cc1ccc(C(=O)C(c2ccccc2)N2Cc3ccccc3C2=N)cc1 (centres undefined) | 3.9 | 80.7* | 78.6* | 1.15 | 9.0 | 1.0 | 18.5 | ·
O=C(CCl)N1N=C(c2ccco2)CC1c1ccco1 (centres undefined) | · | 1.8 | 96.8* | · | 1.2 | 9.4 | 49.5* | 31.2
C=C(C(=O)c1ccccc1)C(CC(=O)c1ccccc1)c1ccccc1 (centres undefined) | -14.4 | 1.0 | 100.8* | -2.73 | -1.1 | 32.8 | 98.8* | 55.1*
Cc1nn(CC(=O)NCCCN2CCN(Cc3ccccc3)CC2)c(=O)c2cc(-c3ccccc3)nn12 | · | -8.6 | 30.9 | · | -2.1 | 0.7 | · | ·
CC1=Nn2c(nnc2-c2n[nH]c3c2CCC3)SC1 | 0.6 | 4.2 | 16.2 | 0.649 | -0.6 | -2.4 | · | ·
CC1CCN(C(=O)C2CCC(=O)N(Cc3ccc(Cl)cc3)C2)CC1 (centres undefined) | · | 3.3 | 3.2 | · | -2.7 | 0.4 | · | ·
CCc1ccccc1NC(=S)/N=C(\N)Nc1nc(C)c2cc(C)ccc2n1 | -22.2 | 1.1 | 66.7* | -1.08 | 1.5 | -1.0 | 51.6* | 69.7*
Cc1noc(C)c1CSc1nc2ccccc2c(=O)n1-c1ccccc1 | -41.9 | -5.9 | 66.7* | -0.406 | 4.9 | 4.0 | 63.1* | 67.0*
O=S(=O)(c1ccccc1)C1CC1(c1ccccc1)c1ccccc1 (centres undefined) | · | -2.0 | · | · | · | · | · | ·
COc1ccccc1OCc1nc(C#N)c(NCCCn2ccnc2)o1 | -7.5 | -6.4 | 8.2 | -0.682 | -2.1 | -0.9 | · | ·
COCCN(C(=O)c1ccc2c(c1)S(=O)(=O)N=C1CCCCCN12)c1c(N)n(CC(C)C)c(=O)[nH]c1=O | · | 3.7 | · | · | · | · | · | ·
CCCN(CC(=O)Nc1ccccc1C)C(=O)CCl | -4.7 | -2.0 | 95.1* | -3.32 | -3.5 | 2.0 | 97.2* | 49.0*
Nc1nonc1-n1nnc(C(=O)N/N=C/c2ccc(F)cc2)c1-c1ccc2c(c1)OCO2 | · | 3.3 | 58.9* | · | 2.7 | -2.1 | -8.9 | ·
Cc1ccc(/C=C2\SC(=S)N(CCCC(=O)N3CCOCC3)C2=O)cc1 | · | -2.4 | 55.6* | · | -1.2 | 0.0 | 39.9 | 30.5
O=C(CCn1cnc(-c2ccccc2)c1-c1ccccc1)N/N=C/c1ccccc1O | -5.2 | -6.8 | 75.8* | 0.763 | -0.2 | -4.1 | 68.5* | 25.7
O=C(CCN1C(=O)S/C(=C\c2ccccc2)C1=O)NC1CCS(=O)(=O)C1 (centres undefined) | · | -8.6 | 3.4 | · | 0.8 | 0.4 | · | ·
COc1ccc(-n2nc3c(N4CCC(C(=O)NCC(C)c5ccccc5)CC4)nnc(C)c3c2C)cc1 (centres undefined) | · | 21.3 | 70.4* | · | 14.3 | 4.0 | 6.7 | ·
SMILES | MDM2 E3 inh | B2AR ag | Mdm2-MdmX inh | Dynein transport | UPR XBP1 act | CHOP UPR activ | Mdm2 MdmX conf | FLuc counter
Cc1csc2nc(O)c(C(=O)NCCCc3ccccc3)c(=O)n12 | · | -3.9 | 61.0* | · | 0.5 | 1.3 | 70.0* | 21.1
COc1ccc(/C=N/NC(=O)c2ccc3ccccc3c2)cc1OS(=O)(=O)c1ccc(NC(C)=O)cc1 | -17.4 | 22.8 | 68.4* | 0.341 | 2.8 | -1.5 | 54.9* | 57.8*
CC(C)(C)c1cc(CCC(=O)NCc2ccccn2)cc(C(C)(C)C)c1O | · | 1.8 | 31.3 | · | -2.9 | 2.7 | · | ·
CC(Nc1nc(-c2ccc(F)cc2)cs1)c1nc2cc(C(F)(F)F)ccc2n1CCCO (centres undefined) | · | -3.5 | 30.0 | · | -0.8 | 0.6 | · | ·
COc1cc2c3nnc(-c4ccc(F)cc4)c-3cn(Cc3ccc(F)cc3)c2cc1OC | -14.0 | 18.4 | 100.3* | -1.24 | 2.7 | 1.5 | 20.1 | ·
O=C(Nc1ccccc1)Nc1nnc(CSCc2ccccc2Cl)s1 | -9.3 | 0.3 | 84.7* | 0.399 | -2.4 | 0.0 | 47.4* | 66.5*
CC(C)OC(=O)c1cc2c(ccn2C)n1CC(=O)N(Cc1ccccc1)c1ccc(F)cc1 | -5.4 | 7.8 | 79.5* | 0.794 | 1.1 | 4.1 | 55.7* | 75.8*
O=C(/C=C/c1ccccc1[N+](=O)[O-])c1ccccc1Br | -0.1 | 57.5* | 72.4* | -3.28 | 9.9 | 2.5 | 5.8 | ·
Cc1nn(C)c(C(=O)N/N=C/c2ccc(-c3ccccc3)cc2)c1Cl | · | 1.0 | 31.9 | · | 3.1 | 0.9 | · | ·
Cc1cccc(C(=O)OCC(=O)NC2CC2)c1O | · | -0.9 | 11.5 | · | -1.3 | -0.2 | · | ·
CC(C)(C)OC(=O)[C@H](Cc1ccccc1)NC(=O)c1[nH]cnc1C(=O)Nc1cccc(Cl)c1 | -11.4 | 6.5 | 70.1* | -0.535 | 4.7 | 2.0 | 23.1 | ·
COc1cc(NC(=O)c2ccccc2)c(OC)cc1NC(=O)CSc1[nH]c(=O)cc(C)c1C#N | · | 36.8 | 83.8* | · | 5.9 | 0.3 | 34.2 | ·
CCN(CC)CCCCNc1ncc2cc(-c3cc(OC)cc(OC)c3)c(NC(=O)NC(C)(C)C)nc2n1 | · | 16.1 | 94.1* | · | 8.0 | 10.5 | 88.5* | 20.2
